According to ChEMBL document CHEMBL3580554, “Design, synthesis, and anticonvulsant activity of new hybrid compounds derived from 2-(2,5-dioxopyrrolidin-1-yl)propanamides and 2-(2,5-dioxopyrrolidin-1-yl)butanamides” (J Med Chem, 2015):

What was measured:
[1] = Toxicity in ip dosed Swiss mouse assessed as induction of motor performance impairment measured within 60 seconds measured at 1 hr of time to peak effect by Chimney test; format: organism-based; details: in vivo
Method in brief: (§1)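 Neurotoxicity (TD50) estimated in mice i.p. by chimney test for motor coordination impairment; protective index calculated as TD50/ED50 for each seizure model.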

[2] = system: Mus musculus; assay: Anticonvulsant activity in ip dosed Swiss mouse assessed as protection against seizures measured at 1 hr of time to peak effect by subcutaneous pentylenetetrazole seizure test; format: functional
[3] = system: Mus musculus; assay: Anticonvulsant activity in ip dosed Swiss mouse assessed as protection against seizures measured at 1 hr of time to peak effect by maximal electroshock test; format: functional
[4] = system: Mus musculus; assay: Anticonvulsant activity in ip dosed Swiss mouse assessed as protection against seizures measured at 1 hr of time to peak effect by 6 Hz test by 6 Hz psychomotor seizure test; format: functional
[5] = Protective index, ratio of neurotoxic TD50 in Swiss mouse by Chimney test to anticonvulsant ED50 in Swiss mouse measured at 1 hr of time to peak effect by 6 Hz test by 6 Hz psychomotor seizure test; format: toxicity; details: in vivo, read-out: Ratio TD50/ED50; method in brief: as §1
[6] = system: Mus musculus; assay: Anticonvulsant activity in Swiss mouse assessed as protection against seizures at 100 mg/kg, ip dosed 0.25 hrs before initiation of maximal electroconvulsions by maximal electroshock test; format: functional
Method in brief: (§2)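 Mice were dosed i.p. at a fixed 300 or 100 mg/kg (6 Hz: 100 mg/kg only). Protection was then scored against MES, sc PTZ or 6 Hz seizures at pretreatment times of 0.25, 0.5, 1 and 2 h. Groups were four mice, scored as number protected / number tested. This also gives the time course and time of peak effect.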

[7] = system: Mus musculus; assay: Anticonvulsant activity in Swiss mouse model of 6 Hz psychomotor seizure mode assessed as protection against seizures at 100 mg/kg, ip dosed 0.25 hrs before 6 Hz electrical stimulation by 6 Hz test; format: functional; method in brief: as §2
[8] = system: Mus musculus; assay: Anticonvulsant activity in Swiss mouse assessed as protection against seizures at 100 mg/kg, ip dosed 2 hrs before initiation of maximal electroconvulsions by maximal electroshock test; format: functional; method in brief: as §2
[9] = system: Mus musculus; assay: Anticonvulsant activity in Swiss mouse model of 6 Hz psychomotor seizure mode assessed as protection against seizures at 100 mg/kg, ip dosed 1 hr before 6 Hz electrical stimulation by 6 Hz test; format: functional; method in brief: as §2
[10] = system: Mus musculus; assay: Anticonvulsant activity in Swiss mouse assessed as protection against seizures at 100 mg/kg, ip dosed 0.5 hrs before initiation of maximal electroconvulsions by maximal electroshock test; format: functional; method in brief: as §2
[11] = system: Mus musculus; assay: Anticonvulsant activity in Swiss mouse assessed as protection against seizures at 300 mg/kg, ip dosed 0.25 hrs before initiation of maximal electroconvulsions by maximal electroshock test; format: functional; method in brief: as §2
[12] = system: Mus musculus; assay: Anticonvulsant activity in Swiss mouse assessed as protection against seizures at 300 mg/kg, ip dosed 1 hr before pentylenetetrazole challenge by subcutaneous pentylenetetrazole seizure test; format: functional; method in brief: as §2
[13] = system: Mus musculus; assay: Anticonvulsant activity in Swiss mouse assessed as protection against seizures at 300 mg/kg, ip dosed 0.5 hrs before initiation of maximal electroconvulsions by maximal electroshock test; format: functional; method in brief: as §2
[14] = system: Mus musculus; assay: Anticonvulsant activity in Swiss mouse assessed as protection against seizures at 100 mg/kg, ip dosed 1 hr before pentylenetetrazole challenge by subcutaneous pentylenetetrazole seizure test; format: functional; method in brief: as §2
[15] = system: Mus musculus; assay: Anticonvulsant activity in ip dosed Swiss mouse assessed as protection against seizures measured at 0.5 hrs of time to peak effect by 6 Hz test by 6 Hz psychomotor seizure test; format: functional
Method in brief: (§3)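 Median effective doses (ED50, mg/kg) were determined i.p. in mice at the time of peak effect in the MES, sc PTZ or 6 Hz tests. Only compounds giving at least 50% protection at 100 mg/kg in that test were taken forward.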

[16] = system: Mus musculus; assay: Anticonvulsant activity in ip dosed Swiss mouse assessed as protection against seizures measured at 0.5 hrs of time to peak effect by maximal electroshock test; format: functional; method in brief: as §3
[17] = system: Mus musculus; assay: Anticonvulsant activity in Swiss mouse assessed as protection against seizures at 100 mg/kg, ip dosed 2 hrs before pentylenetetrazole challenge by subcutaneous pentylenetetrazole seizure test; format: functional; method in brief: as §2
[18] = system: Mus musculus; assay: Anticonvulsant activity in Swiss mouse assessed as protection against seizures at 300 mg/kg, ip dosed 0.25 hrs before pentylenetetrazole challenge by subcutaneous pentylenetetrazole seizure test; format: functional; method in brief: as §2
[19] = system: Mus musculus; assay: Anticonvulsant activity in Swiss mouse assessed as protection against seizures at 300 mg/kg, ip dosed 2 hrs before initiation of maximal electroconvulsions by maximal electroshock test; format: functional; method in brief: as §2
[20] = system: Mus musculus; assay: Anticonvulsant activity in Swiss mouse assessed as protection against seizures at 300 mg/kg, ip dosed 2 hrs before pentylenetetrazole challenge by subcutaneous pentylenetetrazole seizure test; format: functional; method in brief: as §2
[21] = Toxicity in ip dosed Swiss mouse assessed as induction of motor performance impairment measured within 60 seconds measured at 0.5 hrs of time to peak effect by Chimney test; format: organism-based; details: in vivo
Method in brief: (§4)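 Neurotoxicity was measured i.p. in mice by the chimney test for motor impairment. It was given as the median neurotoxic dose (TD50, mg/kg) at the time of peak effect.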

[22] = system: Mus musculus; assay: Anticonvulsant activity in Swiss mouse assessed as protection against seizures at 300 mg/kg, ip dosed 1 hr before initiation of maximal electroconvulsions by maximal electroshock test; format: functional; method in brief: as §2
[23] = system: Mus musculus; assay: Anticonvulsant activity in Swiss mouse model of 6 Hz psychomotor seizure mode assessed as protection against seizures at 100 mg/kg, ip dosed 0.5 hrs before 6 Hz electrical stimulation by 6 Hz test; format: functional; method in brief: as §2
[24] = system: Mus musculus; assay: Anticonvulsant activity in Swiss mouse assessed as protection against seizures at 300 mg/kg, ip dosed 0.5 hrs before pentylenetetrazole challenge by subcutaneous pentylenetetrazole seizure test; format: functional; method in brief: as §2
[25] = system: Mus musculus; assay: Anticonvulsant activity in Swiss mouse model of 6 Hz psychomotor seizure mode assessed as protection against seizures at 100 mg/kg, ip dosed 2 hrs before 6 Hz electrical stimulation by 6 Hz test; format: functional; method in brief: as §2
[26] = system: Mus musculus; assay: Anticonvulsant activity in Swiss mouse assessed as protection against seizures at 100 mg/kg, ip dosed 0.25 hrs before pentylenetetrazole challenge by subcutaneous pentylenetetrazole seizure test; format: functional; method in brief: as §2
[27] = species: Mus musculus; assay: Protective index, ratio of neurotoxic TD50 in Swiss mouse by Chimney test to anticonvulsant ED50 in Swiss mouse measured at 0.5 hrs of time to peak effect by 6 Hz test by 6 Hz psychomotor seizure test; format: functional
Method in brief: (§5)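 Protective index was calculated as TD50 (chimney test, mouse, i.p.) divided by ED50 from the matching MES, sc PTZ or 6 Hz test, both taken at the time of peak effect.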

[28] = species: Mus musculus; assay: Protective index, ratio of neurotoxic TD50 in Swiss mouse by Chimney test to anticonvulsant ED50 in Swiss mouse measured at 0.5 hrs of time to peak effect by maximal electroshock test; method in brief: as §5
[29] = system: Mus musculus; assay: Anticonvulsant activity in ip dosed Swiss mouse assessed as protection against seizures measured at 0.5 hrs of time to peak effect by subcutaneous pentylenetetrazole seizure test; format: functional; method in brief: as §3
[30] = system: Mus musculus; assay: Protective index, ratio of neurotoxic TD50 in Swiss mouse by Chimney test to anticonvulsant ED50 in Swiss mouse measured at 0.5 hrs of time to peak effect by subcutaneous pentylenetetrazole seizure test; format: functional; method in brief: as §5
[31] = system: Mus musculus; assay: Anticonvulsant activity in Swiss mouse assessed as protection against seizures at 100 mg/kg, ip dosed 1 hr before initiation of maximal electroconvulsions by maximal electroshock test; format: functional; method in brief: as §2
[32] = system: Mus musculus; assay: Anticonvulsant activity in Swiss mouse assessed as protection against seizures at 100 mg/kg, ip dosed 0.5 hrs before pentylenetetrazole challenge by subcutaneous pentylenetetrazole seizure test; format: functional; method in brief: as §2
[33] = Toxicity in ip dosed Swiss mouse assessed as induction of motor performance impairment measured within 60 seconds measured at 0.25 hrs of time to peak effect by Chimney test; format: organism-based; details: in vivo; method in brief: as §4
[34] = species: Mus musculus; assay: Protective index, ratio of neurotoxic TD50 in Swiss mouse by Chimney test to anticonvulsant ED50 in Swiss mouse measured at 0.25 hrs of time to peak effect by maximal electroshock test; method in brief: as §5
[35] = system: Mus musculus; assay: Anticonvulsant activity in ip dosed Swiss mouse assessed as protection against seizures measured at 0.25 hrs of time to peak effect by 6 Hz test by 6 Hz psychomotor seizure test; format: functional; method in brief: as §3
[36] = system: Mus musculus; assay: Anticonvulsant activity in ip dosed Swiss mouse assessed as protection against seizures measured at 0.25 hrs of time to peak effect by maximal electroshock test; format: functional; method in brief: as §3
[37] = species: Mus musculus; assay: Protective index, ratio of neurotoxic TD50 in Swiss mouse by Chimney test to anticonvulsant ED50 in Swiss mouse measured at 0.25 hrs of time to peak effect by 6 Hz test by 6 Hz psychomotor seizure test; format: functional; method in brief: as §5
[38] = system: Mus musculus; assay: Anticonvulsant activity in ip dosed Swiss mouse assessed as protection against seizures measured at 0.25 hrs of time to peak effect by subcutaneous pentylenetetrazole seizure test; format: functional; method in brief: as §3
[39] = system: Mus musculus; assay: Protective index, ratio of neurotoxic TD50 in Swiss mouse by Chimney test to anticonvulsant ED50 in Swiss mouse measured at 0.25 hrs of time to peak effect by subcutaneous pentylenetetrazole seizure test; format: functional; method in brief: as §5

Row | Compound | Activity [6] | Activity [7] | Activity [8] | Activity [9] | Activity [10] | Activity [11] | Activity [12] | Activity [13] | Activity [14] | Activity [17] | Activity [18] | Activity [19] | Activity [20] | Activity [22] | Activity [23] | Activity [24] | Activity [25] | Activity [26] | Activity [31] | Activity [32] | other results
1 | CC[C@@H](C(N)=O)N1CCCC1=O |  |  |  |  |  |  |  |  |  |  |  |  |  |  |  |  |  |  |  |  | TD50 at 1 h [1]: > 500 mg/kg; ED50 [2]: > 500 mg/kg; ED50 [3]: > 500 mg/kg; ED50 [4]: 14.8 mg/kg; selectivity ratio at 1 h [5]: > 33.8
2 | CC(C(=O)N1CCN(c2cccc(Cl)c2)CC1)N1C(=O)CCC1=O (racemic) | 50% | 100% | 0% | 75% | 75% | 75% | 75% | 100% | 50% | 25% | 75% | 50% | 75% | 75% | 100% | 75% | 25% | 50% | 50% | 75% | ED50 [15]: 50.4 mg/kg; ED50 [16]: 119 mg/kg; TD50 at 0.5 h [21]: 202 mg/kg; Ratio TD50/ED50 [27]: 4; Ratio TD50/ED50 [28]: 1.69; ED50 [29]: 69.6 mg/kg; Ratio TD50/ED50 [30]: 2.9
3 | CC(C(=O)N1CCN(c2ccccc2C(F)(F)F)CC1)N1C(=O)CCC1=O (racemic) | 100% | 100% | 0% | 0% | 25% | 100% | 75% | 100% | 25% | 0% | 100% | 75% | 50% | 75% | 25% | 100% | 0% | 100% | 25% | 75% | TD50 at 0.25 h [33]: 149 mg/kg; Ratio TD50/ED50 [34]: 1.97; ED50 [35]: 74.2 mg/kg; ED50 [36]: 75.5 mg/kg; Ratio TD50/ED50 [37]: 2.01; ED50 [38]: 87.1 mg/kg; Ratio TD50/ED50 [39]: 1.71
